Experimental data from different studies.
Lines come from different studies, so protocols differ.
Organism: Staphylococcus aureus
Read-out: microbial growth

CN[C@H](CC(C)C)C(=O)N[C@H]1C(=O)N[C@@H](CC(N)=O)C(=O)N[C@H]2C(=O)N[C@H]3C(=O)N[C@H](C(=O)N[C@H](C(=O)O)c4cc(O)cc(O)c4-c4cc3ccc4O)[C@H](O)c3ccc(c(Cl)c3)Oc3cc2cc(c3O[C@@H]2O[C@H](CO)[C@@H](O)[C@H](O)[C@H]2O[C@H]2C[C@](C)(N)[C@H](O)[C@H](C)O2)Oc2ccc(cc2Cl)[C@H]1O — MIC (NEWMAN): 1 µg/mL
Cc1ccccc1-n1c(Cn2cnc3c(N)ncnc32)nc2cccc(C)c2c1=O — MIC (NCTC8325): > 30 µM
CCCCCCCCCCCCCCCC(=O)C(F)(F)P(=O)(O)O — MIC (ATCC33591 MRSA; drug-resistant strain): 100 µg/mL
COc1cc(C)c(Cc2cnc(N)nc2N)cc1OC — MIC (broth dilution): ~16.6 µM
Cn1cc(C2=C(c3cn(C4CCN(Cc5ccccn5)CC4)c4ccccc34)C(=O)NC2=O)c2ccccc21 — MIC (NCTC8325): > 30 µM
Cc1ccc2nc(-c3ccc(Cl)cc3)[nH]c2c1 — MIC (broth dilution; ATCC43300 MRSA; drug-resistant strain): 512 µg/mL
CCCCCCC#Cc1cncc(-c2nnc(Sc3ccc([N+](=O)[O-])cc3[N+](=O)[O-])n2C)c1 — MIC (MRSA; drug-resistant strain): ≥ 20 µg/mL
CN[C@H](CC(C)C)C(=O)N[C@H]1C(=O)N[C@@H](CC(N)=O)C(=O)N[C@H]2C(=O)N[C@H]3C(=O)N[C@H](C(=O)N[C@H](C(=O)O)c4cc(O)cc(O)c4-c4cc3ccc4O)[C@H](O)c3ccc(c(Cl)c3)Oc3cc2cc(c3O[C@@H]2O[C@H](CO)[C@@H](O)[C@H](O)[C@H]2O[C@H]2C[C@](C)(N)[C@H](O)[C@H](C)O2)Oc2ccc(cc2Cl)[C@H]1O — MIC (broth dilution; ATCCBAA41; drug-resistant strain): 1 µg/mL
C[C@H]1COCCN1c1nc(NCc2cccnc2C(F)(F)F)c2cccnc2n1 — MIC (broth dilution; MRSA): 128 µg/mL
CCC1C(=NOCc2cc(-c3ccc(Cl)cc3)no2)CC(c2ccccc2)OC1c1ccccc1 (stereo not shown) — MIC (broth dilution; MTCC96; 24 h): 50 µg/mL
Clc1ccc(Cn2c(-c3ccc(Cl)cc3)nc3ccccc32)cc1 — MIC (broth dilution; ATCC43300 MRSA; drug-resistant strain): 16 µg/mL
COC(=O)c1cc(-c2cccc(NC(=S)Nc3ccc(C#N)cc3)c2)on1 — MIC (broth dilution; ATCC29213): > 64 µg/mL
CC[C@H]1OC(=O)[C@H](C)[C@@H](O[C@H]2C[C@@](C)(OC)[C@@H](O)[C@H](C)O2)[C@H](C)[C@@H](O[C@@H]2O[C@H](C)C[C@H](N(C)C)[C@H]2O)[C@](C)(O)C[C@@H](C)C(=O)[C@H](C)[C@@H](O)[C@]1(C)O — MIC (USA300): 32 µg/mL
Oc1ccccc1-c1nc2ccccc2[nH]1 — MIC (broth dilution; ATCC43300 MRSA; drug-resistant strain): 256 µg/mL
CN[C@H](CC(C)C)C(=O)N[C@H]1C(=O)N[C@@H](CC(N)=O)C(=O)N[C@H]2C(=O)N[C@H]3C(=O)N[C@H](C(=O)N[C@H](C(=O)O)c4cc(O)cc(O)c4-c4cc3ccc4O)[C@H](O)c3ccc(c(Cl)c3)Oc3cc2cc(c3O[C@@H]2O[C@H](CO)[C@@H](O)[C@H](O)[C@H]2O[C@H]2C[C@](C)(N)[C@H](O)[C@H](C)O2)Oc2ccc(cc2Cl)[C@H]1O — MIC (VRSA; drug-resistant strain): > 16 µg/mL
CCC(CC)c1cc(CCN2CCCN(Cc3ccc(C(F)(F)F)cc3)CC2)nc(-c2ccncc2)n1 — MIC (ATCCBAA41; drug-resistant strain, clinical isolate): 6 µg/mL
O=C(Nc1ccc(Cl)c(C(F)(F)F)c1)N1CCCCC1 — MIC (NCTC8325): 30 µM
CN[C@H](CC(C)C)C(=O)N[C@H]1C(=O)N[C@@H](CC(N)=O)C(=O)N[C@H]2C(=O)N[C@H]3C(=O)N[C@H](C(=O)N[C@H](C(=O)O)c4cc(O)cc(O)c4-c4cc3ccc4O)[C@H](O)c3ccc(c(Cl)c3)Oc3cc2cc(c3O[C@@H]2O[C@H](CO)[C@@H](O)[C@H](O)[C@H]2O[C@H]2C[C@](C)(N)[C@H](O)[C@H](C)O2)Oc2ccc(cc2Cl)[C@H]1O — MIC (MRSA): 8 µg/mL
Cc1ccc2nc(-c3cccc([N+](=O)[O-])c3)[nH]c2c1 — MIC (broth dilution; ATCC43300 MRSA; drug-resistant strain): 64 µg/mL
CN[C@@H]1[C@H](O)[C@H](NC)[C@H]2O[C@@]3(O)C(=O)C[C@@H](C)O[C@H]3O[C@@H]2[C@H]1O — MIC (broth dilution; 8325): 25 µg/mL
COC(=O)c1cc(-c2cccc(NC(=S)Nc3ccccc3Cl)c2)on1 — MIC (broth dilution; ATCC29213): > 64 µg/mL
CC1(C)S[C@@H]2[C@H](NC(=O)[C@H](N)c3ccccc3)C(=O)N2[C@H]1C(=O)O — MIC (USA300): 64 µg/mL
Cc1ccc2[nH]c3c(c2c1)CCCC3NCCc1ccc(Br)cc1 (stereo not shown) — MIC (broth dilution; ATCC29213): 4 µg/mL
COC(=O)c1cc(-c2cccc(NC(=O)Nc3ccc(Cl)cc3Cl)c2)on1 — MIC (broth dilution; ATCC29213): > 64 µg/mL
COC(=O)c1cc(Oc2ccc(NC(=O)Nc3ccc(Cl)c(C(F)(F)F)c3)cc2)ccn1 — MIC (NCTC8325): 3 µM
CCCCCCCCCCCCCCCC(=O)NP(=O)(O)O — MIC (ATCC33591 MRSA; drug-resistant strain): 200 µg/mL
CN[C@H](CC(C)C)C(=O)N[C@H]1C(=O)N[C@@H](CC(N)=O)C(=O)N[C@H]2C(=O)N[C@H]3C(=O)N[C@H](C(=O)N[C@H](C(=O)O)c4cc(O)cc(O)c4-c4cc3ccc4O)[C@H](O)c3ccc(c(Cl)c3)Oc3cc2cc(c3O[C@@H]2O[C@H](CO)[C@@H](O)[C@H](O)[C@H]2O[C@H]2C[C@](C)(N)[C@H](O)[C@H](C)O2)Oc2ccc(cc2Cl)[C@H]1O — MIC (ATCC33591; drug-resistant strain): 1.56 µg/mL
O=C(Nc1cccc(-c2cc(C(=O)O)no2)c1)Nc1ccc(Cl)c(Cl)c1 — MIC (broth dilution; ATCC29213): > 64 µg/mL
Cc1ccc2nc(-c3ccccc3O)[nH]c2c1 — MIC (broth dilution; ATCC43300 MRSA; drug-resistant strain): 256 µg/mL
COC(=O)c1cc(-c2cccc(NC(=S)Nc3ccc(OC)cc3)c2)on1 — MIC (broth dilution; ATCC29213): > 64 µg/mL
COc1cccc(OC)c1C(=O)N[C@@H]1C(=O)N2[C@@H]1SC(C)(C)[C@@H]2C(=O)O — MIC (ATCCBAA1720; drug-resistant strain, clinical isolate): > 64 µg/mL
C=CCn1c(-c2ccc([N+](=O)[O-])cc2)nc2ccc(C)cc21 — MIC (broth dilution; ATCC43300 MRSA; drug-resistant strain): 64 µg/mL
CCCCCCCCCCCCCCCC(=O)NS(=O)(=O)Oc1ccc(OC)cc1 — MIC (ATCC33591 MRSA; drug-resistant strain): > 200 µg/mL
CC1(C)CC[C@]2(C(=O)O)CC[C@]3(C)C(=CC[C@@H]4[C@@]5(C)CC[C@H](O)C(C)(C)[C@@H]5CC[C@]43C)[C@@H]2C1 — MIC (ATCC25904): 256 µg/mL
COc1ccc(-c2nc3ccc(C)cc3[nH]2)cc1O — MIC (broth dilution; ATCC43300 MRSA; drug-resistant strain): 128 µg/mL
COc1ccc(OS(=O)(=O)NC(=O)CCCCc2ccccc2)cc1 — MIC (ATCC33591 MRSA; drug-resistant strain): > 200 µg/mL
COC(=O)c1cc(-c2cccc(NC(=O)Nc3ccc(C)c(Cl)c3)c2)on1 — MIC (broth dilution; ATCC29213): > 64 µg/mL
c1ccc(CCOC2CCCc3c2[nH]c2ccccc32)cc1 (stereo not shown) — MIC (broth dilution; VISA): > 16 µg/mL
C/C(=C\C(=O)OCCCCCCCCC(=O)O)C[C@@H]1OC[C@H](C[C@@H]2O[C@H]2[C@@H](C)[C@H](C)O)[C@@H](O)[C@H]1O — MIC (MRSA; drug-resistant strain): 0.5 µM
Cc1ccc2nc(-c3ccc(F)cc3)n(Cc3ccccc3)c2c1 — MIC (broth dilution; ATCC43300 MRSA; drug-resistant strain): 64 µg/mL
CCCCCCCC/C=C\CCCCCCCCNC(=O)CP(=O)(O)O — MIC (ATCC33591 MRSA; drug-resistant strain): 100 µg/mL
Cc1onc(-c2ccccc2)c1C(=O)N[C@@H]1C(=O)N2[C@@H]1SC(C)(C)[C@@H]2C(=O)O — MIC (broth dilution; MRSA): 32 µg/mL
COC(=O)c1cc(-c2cccc(NC(=O)Nc3ccc(Cl)cc3)c2)on1 — MIC (broth dilution; ATCC29213): > 64 µg/mL
O=[N+]([O-])c1ccc(-c2nc3cc(F)ccc3[nH]2)o1 — MIC (broth dilution; ATCC700699 MRSA; drug-resistant strain): 4 µg/mL
COC(=O)c1cc(-c2cccc(NC(=O)Nc3ccccc3C)c2)on1 — MIC (broth dilution; ATCC29213): > 64 µg/mL
CC[C@H](C)C[C@H](C)CCCCCCCCC(=O)N[C@H]1C[C@@H](O)[C@@H](NCCN)NC(=O)[C@@H]2[C@@H](O)CCN2C(=O)[C@H]([C@H](O)CCN)NC(=O)[C@H]([C@H](O)[C@@H](O)c2ccc(O)cc2)NC(=O)[C@@H]2C[C@@H](O)CN2C(=O)[C@H]([C@@H](C)O)NC1=O — MIC (broth dilution; MB2865): > 128 µg/mL
